Compounds with a hit are over-represented: about 9.4% of the library has one in this group of screens.
SKKanGAS inh = inhibitors of SKKanGAS S. pyogenes growth in kanamycin (SK-promoter or general growth effect); BacTiter-Glo, 6 h; inhibition, % at 7.5 µM; actives 1.3% (n = 300,000); AID 1662;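 active = mean replicate score, as percent of positive control median, at least 50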;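 note: strain carries kanamycin resistance gene driven by streptokinase promoter and grows in 40 µg/ml kanamycin; loss of luminescence reflects streptokinase promoter inhibition or plain growth inhibition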
Mdm2 MdmX PPI = inhibitors of human Mdm2/MdmX interaction; O15151+Q00987; SaOS-2 split-luciferase Mdm2/MdmX complementation, luminescence; inhibition, % at 8 µM; actives 3% (n = 330,000); AID 485346;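 active = inhibition of at least 50% at 8 µM in the primary screen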
Target sequence (O15151 whole entry, looked up): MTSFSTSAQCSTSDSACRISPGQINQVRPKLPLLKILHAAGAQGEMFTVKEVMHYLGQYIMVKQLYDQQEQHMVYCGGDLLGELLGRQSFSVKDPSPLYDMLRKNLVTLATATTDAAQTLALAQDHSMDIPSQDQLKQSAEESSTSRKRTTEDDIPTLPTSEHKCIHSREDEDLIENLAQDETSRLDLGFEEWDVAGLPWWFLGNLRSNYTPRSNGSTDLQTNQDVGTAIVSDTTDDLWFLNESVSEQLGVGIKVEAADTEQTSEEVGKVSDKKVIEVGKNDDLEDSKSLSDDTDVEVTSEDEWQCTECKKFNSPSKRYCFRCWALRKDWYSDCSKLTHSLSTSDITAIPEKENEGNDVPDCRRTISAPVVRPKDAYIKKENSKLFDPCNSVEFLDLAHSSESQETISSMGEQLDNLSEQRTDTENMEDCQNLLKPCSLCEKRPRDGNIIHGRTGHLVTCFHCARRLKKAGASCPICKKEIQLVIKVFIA
Target sequence (Q00987 whole entry, looked up): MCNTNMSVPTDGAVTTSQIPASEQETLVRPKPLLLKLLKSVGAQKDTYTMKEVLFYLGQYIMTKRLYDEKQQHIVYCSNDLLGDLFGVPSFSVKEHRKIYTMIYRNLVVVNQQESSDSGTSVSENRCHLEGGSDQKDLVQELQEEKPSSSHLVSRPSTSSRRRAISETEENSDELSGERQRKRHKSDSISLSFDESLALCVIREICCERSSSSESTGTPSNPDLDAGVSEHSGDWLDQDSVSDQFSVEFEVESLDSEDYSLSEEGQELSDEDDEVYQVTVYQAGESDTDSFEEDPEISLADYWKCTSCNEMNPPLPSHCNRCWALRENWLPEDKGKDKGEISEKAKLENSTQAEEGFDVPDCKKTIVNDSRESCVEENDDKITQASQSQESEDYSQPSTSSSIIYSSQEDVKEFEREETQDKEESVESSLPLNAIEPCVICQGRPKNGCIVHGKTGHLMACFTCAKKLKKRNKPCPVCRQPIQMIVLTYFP
Lmaj promast = inhibitors of Leishmania major promastigote growth; AID 1063; Leishmania major promastigotes, resazurin fluorescence viability; actives 9% (n = 200,000); inhibition, % at 10 µM; in the data active = inhibition above about 50%;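 note: promastigotes grown with compound for 44 hours at 28 °C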
Beta apoptosis = beta cell apoptosis inhibition | protection from apoptosis, % (test concentration not listed) | actives 0.8% (n = 300,000) | INS-1E cytokine-induced death, ATP luminescence, 48 h; percent of positive-control rescue, neutral wells zero;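 active = Every replicate reaches about 75%, or at least half do and their mean reaches it too, limit read from the data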;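 note: higher means more ATP so stronger rescue from cytokine killing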
T cruzi repl = T. cruzi replication inhibition; T. cruzi beta-gal in NIH3T3, luminescence, 90 h; inhibition, % (concentration not given with the values); actives 1.4% (n = 300,000); AID 1885;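 active = mean inhibition across valid replicates above about 55%, limit read from the data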;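 note: signal also drops with host cell toxicity which is not excluded here; higher percent means less beta-gal luminescence so fewer parasites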
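Test system: β-gal T. cruzi (Tulahuen C4) inside NIH/3T3 cells / Quantity: 5,000 cells/well / Measured by: luminescence from GalScreen with 0.05% NP40, read after 60 min / Medium: DMEM plus 2% FBS / Measure: parasite load inhibition, % / Reagent: Tulahuen C4 trypomastigotes, 5000/well / Schedule: co-culture of at least 90 h after 3 h attachment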
CSC inhib = blocks cancer stem cells; actives 1.1% (n = 300,000); cancer stem cell-like cells viability, luminescence; inhibition, % at 7.5 µM; in the data active = inhibition above about 75%; tested in HMLE shEcad cells
Each line names hits and unclear results; the compound was inactive in the other large screens.

CCCc1[nH]nc2c1C(c1ccc(O)cc1OCC)C(C#N)=C(N)O2 (stereo not given)	Lmaj promast 56
CCN(CC)CCn1c2ccccc2c2nc3ccccc3nc21	none (no result: Lmaj promast)
Cn1cc(Cl)c(C(=O)OCC(=O)Nc2nc(-c3ccc(Br)cc3)cs2)n1	Lmaj promast 100
CSc1cc(-c2ccccc2)n(Cc2ccc(Cl)cc2Cl)c(=O)c1C#N	none
CCc1cccc2c(C(=O)CSc3nncn3-c3ccc(OC)cc3)c[nH]c12	Lmaj promast 53
O=Cc1cn(CC(O)Cn2cc(C=O)c3ccccc32)c2ccccc12	none (no result: Lmaj promast)
CC(=O)N(C)c1ccc(N=Cc2cc3c(cc2[N+](=O)[O-])OCO3)cc1	none (no result: Lmaj promast)
CCCCCOc1ccc(OC(=O)c2ccncc2)cc1	CSC inhib 93
c1ccc(CN2CCN(C(c3ccccc3)c3ccccc3)CC2)cc1	none (no result: Lmaj promast)
COC(=O)N/N=C(\C)c1ccc2ccccc2c1OC(F)F	Lmaj promast 56
COC(=O)c1cc(=O)n(Cc2ccc3c(c2)OCO3)c(=Nc2ccccc2)s1	Lmaj promast 82
Cc1nn(-c2ccccc2)c(N)c1N=Nc1ccc(Cl)cc1	CSC inhib 79
COc1ccc(-c2cc(C(F)F)n3ncc(C(=O)Nc4c(C)n(C)n(-c5ccccc5)c4=O)c3n2)cc1	none
O=C(Nc1cccc(S(=O)(=O)Nc2ccc(Cl)cc2)c1)c1ccccn1	none (no result: SKKanGAS inh, Lmaj promast, T cruzi repl, CSC inhib)
O=C(N/N=C/c1ccccn1)c1cc(-c2ccc3ccccc3c2)n[nH]1	Lmaj promast 84
CC(=O)NCCc1ccc(S(=O)(=O)Nc2ccc(NC(=O)c3ccc(F)cc3)cc2)cc1	none (no result: Lmaj promast)
COc1ccc(C(c2nnnn2C2CCCC2)N2CCN(c3ccccc3)CC2)cc1 (stereo not given)	Lmaj promast 63
CSCC[C@H](NC(=O)Nc1ccc(OC(F)(F)F)cc1)C(=O)O	none (no result: Lmaj promast)
COc1ccc(Oc2nc(C(F)(F)F)nc3ccccc23)cc1	SKKanGAS inh 51.8
NC(=S)N/N=C/c1ccccc1OCCSc1ccc(Cl)cc1	Lmaj promast 100, T cruzi repl 57
Cc1ccc(C)c(N2CCN(CC(=O)Nc3ccc([N+](=O)[O-])cc3C(=O)Nc3ccccc3F)CC2)c1	T cruzi repl 71
CCCCS(=O)(=O)N1CCN(S(=O)(=O)c2ccc(Cl)s2)CC1	none (no result: Lmaj promast, Beta apoptosis)
COc1ccc(C(=O)NC(=S)NNC(=O)c2cccnc2)cc1	none (no result: Lmaj promast)
O=C(NC1CCS(=O)(=O)C1)c1cc(-c2ccccc2)nc2ccccc12 (stereo not given)	none
CCC(Sc1nc(C)cc(C)n1)C(=O)NC1=NN=C(c2ccc(C)cc2)CS1 (stereo not given)	Beta apoptosis 127
CS(=O)(=O)NCC(c1cccnc1)N1CCN(c2ccc(F)cc2)CC1 (stereo not given)	none (no result: Mdm2 MdmX PPI, Beta apoptosis, CSC inhib)
CCCCN(C)CCNC(=O)c1ccc(Cn2c(=S)[nH]c3ccc(Br)cc3c2=O)cc1	Lmaj promast 90, T cruzi repl 77
Cc1ccc(C2C3=C(CCCC3=O)N=C3c4ccccc4C(=O)C32)cc1 (stereo not given)	Lmaj promast 66.7
N#CCCn1cc(C(=O)Nc2ccc(C(=O)O)cc2)c(-c2ccc([N+](=O)[O-])cc2)n1	none
COc1ccc2c(C)cc(N3CCN(c4ccc(F)cc4)CC3)nc2c1	Lmaj promast 87
CCCCn1c(SCC(=O)c2ccccc2)nc2c1c(=O)[nH]c(=O)n2C	SKKanGAS inh 80
O=C(NCC1COc2ccccc2O1)c1cccc(S(=O)(=O)NCc2ccccc2)c1 (stereo not given)	Beta apoptosis 104.6 (no result: Lmaj promast)
Cc1nnc(SCCN2CCOCC2)c2nn(-c3ccccc3F)c(C)c12	Lmaj promast 53 (no result: Mdm2 MdmX PPI, Beta apoptosis, CSC inhib)
COc1ccc(N(CC(=O)NCCSCc2ccco2)S(=O)(=O)c2ccccc2)cc1Cl	none (no result: Lmaj promast)
CCOc1ccccc1C(=O)NC(C(=O)N(C)Cc1ccc2c(c1)OCO2)C(C)C (stereo not given)	none (no result: SKKanGAS inh, Lmaj promast, Beta apoptosis, T cruzi repl, CSC inhib)
O=C(Nc1ccccc1)OC1CCC2CC1CCC2OC(=O)Nc1ccccc1 (stereo not given)	SKKanGAS inh 52
Cc1ccc(N2CC(C(=O)Nc3c4c(nn3C(C)(C)C)CS(=O)(=O)C4)CC2=O)cc1C (stereo not given)	none (no result: Lmaj promast)
COc1ccccc1N1CCN(C(CNS(=O)(=O)c2cccs2)c2cccnc2)CC1 (stereo not given)	Lmaj promast 83.2
Cc1cc(C)c2c(N)c3ccccc3nc2n1	Lmaj promast 101
c1ccc(-c2oc3ncnc(NCCCn4ccnc4)c3c2-c2ccccc2)cc1	SKKanGAS inh inconclusive, Lmaj promast 100 (no result: Beta apoptosis)
Cn1ccnc1Sc1nnnn1-c1ccccc1	none
COc1ccc(C(=O)Nc2cnn(Cc3c(F)cccc3Cl)c2)cc1OC	none (no result: Lmaj promast)
COc1cc(C(=O)N[C@H](C(=O)Nc2nnc(C3CC3)s2)C(C)C)cc(OC)c1OC	none (no result: Lmaj promast)
COc1cc(C(=O)NNC(=S)NC(=O)/C=C/c2ccccc2)cc(OC)c1OC	SKKanGAS inh 93 (no result: Lmaj promast, Beta apoptosis, CSC inhib)
O=C(COc1cccc2c1CCN(Cc1ccccc1F)C2=O)N1CCCCC1	none (no result: CSC inhib)
O=C(CSc1nc(C2CC2)nc2ccccc12)Nc1ccccc1	none (no result: Lmaj promast)
CCc1ccc(C(=O)C[n+]2cccc3cc(OC)ccc32)cc1	none (no result: Lmaj promast)
CC(c1ccccc1)N1CCn2c(nc3cc(NC(=O)c4cccs4)ccc32)C1 (stereo not given)	Lmaj promast 98.9
COCCNc1cc(C)nc2cc(-c3ccc(C)cc3)nn12	none
Nc1nnc(SCC(=O)NNC(=O)c2ccc(F)cc2)s1	none (no result: SKKanGAS inh, Lmaj promast, T cruzi repl, CSC inhib)
CC1CCN(S(=O)(=O)c2ccc(NC(=O)N3c4ccccc4Sc4ccccc43)cc2)CC1	Lmaj promast 61
CCc1ccc(NC(=S)NC2CC3CCCC(C2)N3Cc2ccccc2)cc1 (stereo not given)	Lmaj promast 95.5

Assay outcomes from PubChem BioAssay.
